From PMC8800165 (Antiviral Research, 2022)
“And” between values parts separate entries of the source, which are not always exact repeats. Equal values may be shown once. Read-outs that look alike come from different tables or passages of the source.

Experiments:
HCT-8 cells = assay: toxicity after incubation for 5 days in HCT-8 cells; assay type: cell-based; conditions: read-out: Toxicity CC50 HCT-8; incubation for 5 days
SARS-CoV-2 RdRp [1] = molecular target: T1, SARS-CoV-2 RdRp (Severe acute respiratory syndrome coronavirus 2, UniProt P0DTD1); assay: Bio layer interferometry binding assay; conditions: data not shown
LLC-MK2 cells = assay: toxicity after incubation for 5 days in LLC-MK2 cells; assay type: cell-based; conditions: read-out: Toxicity CC50 LLC-MK2
SARS-CoV-2 RdRp [2] = molecular target: T1, SARS-CoV-2 RdRp; conditions: for inhibition ratio against SARS-CoV-2 RdRp: 10 μM, library screen; for TI (CC50/EC50): CC50 HEK293T / RdRp EC50
[3] = molecular target: SARS-CoV-2 RdRp in the presence of nsp14 and nsp10 (Severe acute respiratory syndrome coronavirus 2, UniProt P0DTD1); assay: cell-based CoV-RdRp-Gluc system with nsp10/nsp14 proofreading function; conditions: EC50 with nsp14/nsp10 over EC50 without
HCoV-OC43 = assay: anti-coronavirus CPE inhibition assay; assay type: cell-based; conditions: read-out: EC50 HCoV-OC43 (CPE inhibition)
Procedure, shortened: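 HCT-8 cells (DMEM, 10% heat-inactivated FBS) seeded at 2 × 10^4/well for 24 h. Infected with HCoV-OC43 strain VR-1558 at MOI 0.1 in 2% FBS medium; two-fold serial dilutions of test compound (0.195–50 μM) added 1 h post-infection. Incubated 5 days at 33 °C, then MTS 3 h at 37 °C, A490. Means ± SD, three independent experiments.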

HCoV-NL63 = assay: anti-coronavirus CPE inhibition assay; assay type: cell-based; conditions: read-out: EC50 HCoV-NL63 (CPE inhibition); LLC-MK2, MOI 0.01, 5 days, MTS
Procedure, shortened: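 LLC-MK2 cells (DMEM, 10% heat-inactivated FBS) seeded at 2 × 10^4/well for 24 h. Infected with HCoV-NL63 strain Amsterdam I at MOI 0.01 in 2% FBS medium; test compound in two-fold dilutions (0.195–50 μM) given 1 h post-infection. Incubated 5 days at 33 °C; MTS 3 h at 37 °C, A490. Means ± SD, three independent experiments.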

HEK293T cells = assay: cell toxicity assay, CCK-8 kit; assay type: cell-based; conditions: HEK293T, 24 h, CCK-8
Procedure, shortened: (§1)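 HEK293T cells (DMEM, 10% FBS) seeded one day before treatment. Test compound added in […] for 24 h. CCK-8 (WST-8) reagent then added for 60 min at 37 °C, 5% CO2, and A450 read. CC50 derived from viability relative to DMSO-treated cells.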

SARS-CoV-2 RdRp [4] = molecular target: T1, SARS-CoV-2 RdRp; assay: CoV-Gluc plus- and minus-strand RNA by real-time qRT-PCR; assay type: cell-based; conditions: HEK293T, 2 μM or 10 μM, 24 h
[5] = toxicity after incubation for 5 days in HCT-8 cells; assay type: cell-based; conditions: human, HCT-8 cells
[6] = cell toxicity assay, CCK-8 kit; assay type: cell-based; conditions: human, HEK293T cells
Procedure, shortened: as §1

[7] = Betacoronavirus 1, OC43, HCT-8, 120 h

SMILES	CC50 (HCT-8 cells) [µM]	binding activity upon SARS-CoV-2 RdRp (SARS-CoV-2 RdRp [1])	CC50 (LLC-MK2 cells) [µM]	inhibition ratio against SARS-CoV-2 RdRp (SARS-CoV-2 RdRp [2])	TI (CC50/EC50) (SARS-CoV-2 RdRp [2])	Ratio (12 + 14/12) [3]	EC50 (HCoV-OC43; HCT-8, MOI 0.1, 5 days, MTS) [µM]	EC50 (HCoV-NL63) [µM]	CC50 (HEK293T cells) [µM]	levels of plus-strand and minus-strand Gluc RNA (SARS-CoV-2 RdRp [4])	CC50 at 5 days [5] [µM]	EC50 (HCoV-OC43; [7]) [µM]	CC50 at 24 h [6] [µM]
Nc1ncnc2c1c(I)cn2[C@@H]1O[C@H](CO)[C@@H](O)[C@H]1O [5-Iodotubercidin]	46.9 ± 2.37	did not detect the binding activity	45.6 ± 5.15	85.69% and > 75%	79.28	1.89	1.56	3.62	59.5	even better than the Remdesivir			
Nc1nc2c(ncn2[C@H]2C[C@H](O)[C@@H](CO)O2)c(=S)[nH]1 [6-Thio-dG, 6-Thio-20-Deoxyguanosine]	63 ± 3.52		68 ± 7.03	75.19% and > 75%		8.04	6.5	9.53	> 100				
Nc1nc(F)nc2c1ncn2[C@@H]1O[C@H](COP(=O)(O)O)[C@@H](O)[C@@H]1O [Fludarabine Phosphate]				89.78% and > 75%	70.15	7.19					37.5 ± 1.62	3.11	65.2
Nc1nc(F)nc2c1ncn2[C@@H]1O[C@H](CO)[C@@H](O)[C@@H]1O [Fludarabine]				88.71% and > 75%	50.58	11.53					40.4 ± 8.16	4.56	53.6
CCC(CC)COC(=O)[C@H](C)N[P@](=O)(OC[C@H]1O[C@@](C#N)(c2ccc3c(N)ncnn23)[C@H](O)[C@@H]1O)Oc1ccccc1 [Remdesivir]					>93.46								> 100
